How the values were obtained:
Homo sapiens = species on record: Homo sapiens; test: Selectivity ratio of IC50 for immunoproteasome 20s subunit beta5 in human Raji cells to IC50 for constitutive proteasome 20s subunit beta5 in human Raji cells; type: cell-based
How it was run: (§1)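 Initial screen in Raji cell extracts. Inhibitor at 0.01, 0.1, 1.0 and 10.0 µM final for 1 h at 37 °C, then ABP cocktail 1 h. In-gel fluorescence of β5c/β5i bands normalized to mock-treated extract, giving residual activity. Run once. IC50s from this screen feed the β5i/β5c ratio.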

[1] = target: T1, Proteasome Macropain subunit MB1 (Homo sapiens, UniProt P28074); test: (§2) Inhibition of catalytic activity of constitutive proteasome 20s subunit beta5 in human Raji cells incubated for 1 hr by BODIPY(TMR)-NC-005-VS probe based competitive activity based protein profiling assay; type: cell-based
T1 sequence (P28074 whole entry): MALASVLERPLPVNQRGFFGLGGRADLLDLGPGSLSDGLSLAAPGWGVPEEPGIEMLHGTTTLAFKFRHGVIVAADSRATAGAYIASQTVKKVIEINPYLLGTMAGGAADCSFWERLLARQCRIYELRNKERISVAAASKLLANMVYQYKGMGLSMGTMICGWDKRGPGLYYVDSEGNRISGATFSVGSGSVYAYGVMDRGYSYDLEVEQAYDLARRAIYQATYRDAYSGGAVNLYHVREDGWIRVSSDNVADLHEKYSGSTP

[2] = target: T2, Proteasome Macropain subunit MB1 (Homo sapiens) (UniProt P28074); test: Inhibition of catalytic activity of constitutive proteasome 20s subunit beta5 in human Raji cells assessed as residual activity at 0.01 uM incubated for 1 hr by BODIPY(TMR)-NC-005-VS probe based activity based protein profiling assay relative to control; type: cell-based; how it was run: as §1
T2 sequence (whole entry): T1 sequence (P28074 whole entry)

[3] = target: Proteasome subunit beta type-8 (β5i, LMP7) (Homo sapiens) (UniProt P28062); test: Inhibition of catalytic activity of immunoproteasome 20s subunit beta5 in human Raji cells assessed as residual activity at 0.01 uM incubated for 1 hr by BODIPY(TMR)-NC-005-VS probe based competitive activity based protein profiling assay relative to control
[4] = target: T2, Proteasome Macropain subunit MB1 (Homo sapiens); test: as §2; type: cell-based
[5] = target: T3, Proteasome component C5 (Homo sapiens) (UniProt P20618); test: Inhibition of catalytic activity of constitutive proteasome 20s subunit beta1 in human Raji cells incubated for 1 hr by Cy5-NC-001 probe based competitive activity based protein profiling assay; type: cell-based
T3 sequence (whole entry): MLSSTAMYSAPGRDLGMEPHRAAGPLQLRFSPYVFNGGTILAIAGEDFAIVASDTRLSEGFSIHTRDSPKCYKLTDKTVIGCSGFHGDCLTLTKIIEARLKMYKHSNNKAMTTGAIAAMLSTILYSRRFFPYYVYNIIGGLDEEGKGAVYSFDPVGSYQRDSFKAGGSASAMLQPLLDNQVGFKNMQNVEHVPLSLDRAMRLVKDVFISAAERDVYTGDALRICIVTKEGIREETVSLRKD

[6] = target: Proteasome subunit beta type-9 (β1i, LMP2) (Homo sapiens) (UniProt P28065); test: Inhibition of catalytic activity of immunoproteasome 20s subunit beta1 in human Raji cells incubated for 1 hr by Cy5-NC-001 probe based competitive activity based protein profiling assay
[7] = target: Proteasome subunit beta type-8 (β5i, LMP7) (Homo sapiens) (UniProt P28062); test: Inhibition of catalytic activity of immunoproteasome 20s subunit beta5 in human Raji cells incubated for 1 hr by BODIPY(TMR)-NC-005-VS probe based competitive activity based protein profiling assay
[8] = target: Proteasome Macropain subunit (Homo sapiens) (UniProt P49721); test: Inhibition of catalytic activity of constitutive proteasome 20s subunit beta2 in human Raji cells incubated for 1 hr by BODIPY(FL)-LU-112 probe based competitive activity based protein profiling assay; type: cell-based

Row | SMILES | IC50 [1] [nM] | Activity [2] [%] | Ratio IC50 (Homo sapiens) | further results
1 | C[C@H](NC(=O)[C@H](Cc1ccccc1)NC(=O)[C@H](CC1CCCCC1)NC(=O)[C@H](Cc1ccccc1)N=[N+]=[N-])C(=O)[C@@]1(C)CO1 | 57 |  | > 175 | 
2 | CC(C)C[C@H](NC(=O)[C@H](Cc1ccccc1)NC(=O)[C@H](CCC1CCCCC1)NC(=O)[C@H](Cc1ccccc1)N=[N+]=[N-])C(=O)[C@@]1(C)CO1 | 36 |  | 1 | 
3 | C[C@H](NC(=O)[C@H](Cc1ccccc1)NC(=O)[C@H](CC1CCC(C2CCCCC2)CC1)NC(=O)[C@H](Cc1ccccc1)N=[N+]=[N-])C(=O)[C@@]1(C)CO1 (some centres undefined) | 20 to 74.7 |  |  | pIC50(app) [4]: 7.13; pIC50(app) [5]: < 4; pIC50(app) [6]: < 4; pIC50(app) [7]: 4.78
4 | COc1ccc(C[C@H](NC(=O)[C@H](CC2CCCCC2)NC(=O)CN2CCOCC2)C(=O)N[C@@H](CC(C)C)C(=O)[C@@]2(C)CO2)cc1 | 119 |  | 2 | 
5 | C[C@H](NC(=O)[C@H](Cc1ccccc1)NC(=O)[C@H](C[C@H]1CC[C@@H](C2CCCCC2)CC1)NC(=O)[C@H](Cc1ccccc1)N=[N+]=[N-])C(=O)[C@@]1(C)CO1 | 710 |  |  | 
6 | C[C@H](NC(=O)[C@H](Cc1ccccc1)NC(=O)[C@H](CC1CCC(C2CCCCC2)CC1)NC(=O)CN1CCOCC1)C(=O)[C@@]1(C)CO1 (some centres undefined) | 1230 |  | > 8 | 
7 | C[C@H](NC(=O)[C@H](Cc1ccccc1)NC(=O)[C@@H](NC(=O)[C@H](Cc1ccccc1)N=[N+]=[N-])[C@H](C)OC(C)(C)C)C(=O)[C@@]1(C)CO1 | > 10000 |  |  | 
8 | CC(C)C[C@H](NC(=O)[C@H](Cc1ccccc1)NC(=O)[C@H](Cc1ccccc1)NC(=O)[C@H](Cc1ccccc1)N=[N+]=[N-])C(=O)[C@@]1(C)CO1 |  |  |  | pIC50(app) [8]: 7.18; pIC50(app) [5]: < 4; pIC50(app) [6]: 6.91
9 | COc1ccc(C[C@H](NC(=O)[C@H](CC23CC4CC(CC(C4)C2)C3)NC(=O)CN2CCOCC2)C(=O)N[C@@H](CC(C)C)C(=O)[C@@]2(C)CO2)cc1 | 853 |  | 1 | 
10 | CC(C)C[C@H](NC(=O)[C@H](Cc1ccccc1)NC(=O)[C@@H](NC(=O)[C@H](Cc1ccccc1)N=[N+]=[N-])C1CCCCC1)C(=O)[C@@]1(C)CO1 | 33 |  | 2 | 
11 | CC(C)C[C@H](NC(=O)[C@H](Cc1ccccc1)NC(=O)[C@H](CC1CCC(C2CCCCC2)CC1)NC(=O)[C@H](Cc1ccccc1)N=[N+]=[N-])C(=O)[C@@]1(C)CO1 (some centres undefined) | 17 to 19 |  |  | pIC50(app) [4]: 7.77; pIC50(app) [5]: < 4; pIC50(app) [6]: < 4; pIC50(app) [7]: 6.36
12 | CC(C)C[C@H](NC(=O)[C@H](Cc1ccccc1)NC(=O)[C@H](CC1CCCC2CCCCC21)NC(=O)[C@H](Cc1ccccc1)N=[N+]=[N-])C(=O)[C@@]1(C)CO1 (some centres undefined) | < 10 | 40 | > 1.5 | 
13 | CC(C)C[C@H](NC(=O)[C@H](Cc1ccccc1)NC(=O)[C@H](Cc1cccc2ccccc12)NC(=O)[C@H](Cc1ccccc1)N=[N+]=[N-])C(=O)[C@@]1(C)CO1 | < 10 | 12 |  | Activity [3]: 28%
14 | CC(C)C[C@H](NC(=O)[C@H](Cc1ccccc1)NC(=O)[C@@H](NC(=O)[C@H](Cc1ccccc1)N=[N+]=[N-])c1ccccc1)C(=O)[C@@]1(C)CO1 | < 10 | 44 |  | Activity [3]: 56%
15 | CC(C)C[C@H](NC(=O)[C@H](Cc1ccccc1)NC(=O)[C@H](CC(C)(C)C)NC(=O)[C@H](Cc1ccccc1)N=[N+]=[N-])C(=O)[C@@]1(C)CO1 | 18 |  | 4 | 
16 | CC(C)C[C@H](NC(=O)[C@H](Cc1ccccc1)NC(=O)[C@H](Cc1ccc(-c2ccccc2)cc1)NC(=O)[C@H](Cc1ccccc1)N=[N+]=[N-])C(=O)[C@@]1(C)CO1 | < 10 | 9 |  | Activity [3]: 28%
17 | C[C@H](NC(=O)[C@H](Cc1ccccc1)NC(=O)[C@H](C[C@H]1CC[C@@H](c2ccccc2)CC1)NC(=O)[C@H](Cc1ccccc1)N=[N+]=[N-])C(=O)[C@@]1(C)CO1 | 71 |  | 165 | 
18 | C[C@H](NC(=O)[C@H](Cc1ccccc1)NC(=O)[C@H](Cc1ccc(-c2ccccc2)cc1)NC(=O)[C@H](Cc1ccccc1)N=[N+]=[N-])C(=O)[C@@]1(C)CO1 | < 10 |  | > 13 | 
19 | CC1=C(C(=O)N[C@H](C)C(=O)N[C@@H](Cc2c[nH]c3ccccc23)C(=O)N[C@@H](CC2CCCCC2)C(=O)[C@@]2(C)CO2)Cc2ccccc21 | > 1000 |  |  | 
20 | COc1ccc(C[C@H](NC(=O)[C@H](CC23CC4CC(CC(C4)C2)C3)NC(=O)CN2CCOCC2)C(=O)N[C@@H](C)C(=O)[C@@]2(C)CO2)cc1 | 853 |  | > 12 | 

Now from value to molecule, other results behind:

Row | IC50 [1] [nM] | Activity [2] [%] | SMILES | Ratio IC50 (Homo sapiens) | further results
21 | < 10 |  | CC(C)C[C@H](NC(=O)[C@H](Cc1ccccc1)NC(=O)[C@H](CC1CCCCC1)NC(=O)[C@H](Cc1ccccc1)N=[N+]=[N-])C(=O)[C@@]1(C)CO1 | > 5 | 
22 | < 10 | 6 | Cc1ccc(C[C@H](NC(=O)[C@H](Cc2ccccc2)N=[N+]=[N-])C(=O)N[C@@H](Cc2ccccc2)C(=O)N[C@@H](CC(C)C)C(=O)[C@@]2(C)CO2)cc1 |  | Activity [3]: 15%
23 | < 10 | 23 | COc1ccc(C[C@H](NC(=O)[C@H](Cc2ccc(-c3ccccc3)cc2)NC(=O)CN2CCOCC2)C(=O)N[C@@H](CC(C)C)C(=O)[C@@]2(C)CO2)cc1 |  | Activity [3]: 44%
24 | < 10 | 9 | COc1ccc(C[C@H](NC(=O)[C@H](Cc2ccc3ccccc3c2)NC(=O)CN2CCOCC2)C(=O)N[C@@H](CC(C)C)C(=O)[C@@]2(C)CO2)cc1 |  | Activity [3]: 23%
25 | 3 |  | CC(C)C[C@H](NC(=O)[C@H](Cc1ccccc1)NC(=O)[C@H](CCc1ccccc1)NC(=O)[C@H](Cc1ccccc1)N=[N+]=[N-])C(=O)[C@@]1(C)CO1 |  | pIC50(app) [4]: 8.53; pIC50(app) [8]: 7.22; pIC50(app) [5]: < 4; pIC50(app) [6]: 6.79; pIC50(app) [7]: 8.29
26 | < 10 | 14 | CC(C)C[C@H](NC(=O)[C@H](Cc1ccccc1)NC(=O)[C@H](Cc1ccc2ccccc2c1)NC(=O)[C@H](Cc1ccccc1)N=[N+]=[N-])C(=O)[C@@]1(C)CO1 |  | Activity [3]: 49%
27 | < 10 | 24 | CC(C)C[C@H](NC(=O)[C@H](Cc1ccccc1)NC(=O)[C@H](CC1CC2CCC1C2)NC(=O)[C@H](Cc1ccccc1)N=[N+]=[N-])C(=O)[C@@]1(C)CO1 (some centres undefined) | > 3 | 
28 | < 10 | 30 | COc1ccc(C[C@H](NC(=O)[C@H](Cc2cccc3ccccc23)NC(=O)CN2CCOCC2)C(=O)N[C@@H](CC(C)C)C(=O)[C@@]2(C)CO2)cc1 |  | Activity [3]: 36%
29 | 3.8 |  | C[C@H](NC(=O)[C@H](Cc1ccccc1)NC(=O)[C@H](C[C@H]1CC[C@H](c2ccccc2)CC1)NC(=O)[C@H](Cc1ccccc1)N=[N+]=[N-])C(=O)[C@@]1(C)CO1 | 2250 | 
30 | < 10 | 16 | CC(C)C[C@H](NC(=O)[C@H](Cc1ccccc1)NC(=O)[C@H](Cc1c[nH]c2ccccc12)NC(=O)[C@H](Cc1ccccc1)N=[N+]=[N-])C(=O)[C@@]1(C)CO1 |  | Activity [3]: 49%
31 | 2.1 |  | COc1ccc(C[C@H](NC(=O)[C@H](Cc2ccccc2)N=[N+]=[N-])C(=O)N[C@@H](Cc2ccccc2)C(=O)N[C@@H](CC(C)C)C(=O)[C@@]2(C)CO2)cc1 |  | pIC50(app) [4]: 8.68; pIC50(app) [8]: 6.95; pIC50(app) [5]: 6.75; pIC50(app) [6]: 6.88; pIC50(app) [7]: 8.11
32 | < 10 | 36 | CC(C)C[C@H](NC(=O)[C@H](Cc1ccccc1)NC(=O)[C@H](CC1CCC2CCCCC2C1)NC(=O)[C@H](Cc1ccccc1)N=[N+]=[N-])C(=O)[C@@]1(C)CO1 (some centres undefined) | > 2.5 | 
33 | 2.1 |  | COC1CCC(C[C@H](NC(=O)[C@H](Cc2ccccc2)N=[N+]=[N-])C(=O)N[C@@H](Cc2ccccc2)C(=O)N[C@@H](CC(C)C)C(=O)[C@@]2(C)CO2)CC1 (some centres undefined) |  | pIC50(app) [4]: 8.68; pIC50(app) [8]: 7.18; pIC50(app) [5]: < 4; pIC50(app) [6]: 6.05; pIC50(app) [7]: 7.67

Source: ChEMBL document CHEMBL4477237, “Structure-Based Design of β5c Selective Inhibitors of Human Constitutive Proteasomes” (J Med Chem, 2016)
